Source: ChEMBL document CHEMBL1157684, “2-Thienyl-4-furyl-6-aryl pyridine derivatives: synthesis, topoisomerase I and II inhibitory activity, cytotoxicity, and structure-activity relationship study” (Bioorg Med Chem, 2010)
The source made the active and inactive calls. The calls are words filed in the database; no cut-off is given here.

What was measured:
K562 = experiment: Cytotoxicity against human K562 cells after 4 days by ELISA reader assay; assay type: functional, cell-based; details: K562, 96 h
Outline: (§1)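 Cells grown per supplier, seeded at 2–4 × 10⁴ per well, left overnight in medium with 10% FBS at 37 °C under 5% CO₂, then exposed to compounds. WST (cell counting kit-8) reagent added for a further 4 h, absorbance read at 450 nm. IC50 from four-parameter logistic fit; mean ± S.D. of three experiments, each in triplicate.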

DU-145 = experiment: Cytotoxicity against human DU145 cells after 4 days by ELISA reader assay; assay type: functional, cell-based; details: DU-145, 96 h; outline: as §1
[1] = biological target: T1, DNA topoisomerase 1 (Homo sapiens) (UniProt P11387); experiment: Inhibition of human recombinant DNA topoisomerase 1-mediated relaxation of supercoiled pBR322 DNA at 100 uM after 30 mins by agarose gel electrophoresis
T1 sequence (whole entry): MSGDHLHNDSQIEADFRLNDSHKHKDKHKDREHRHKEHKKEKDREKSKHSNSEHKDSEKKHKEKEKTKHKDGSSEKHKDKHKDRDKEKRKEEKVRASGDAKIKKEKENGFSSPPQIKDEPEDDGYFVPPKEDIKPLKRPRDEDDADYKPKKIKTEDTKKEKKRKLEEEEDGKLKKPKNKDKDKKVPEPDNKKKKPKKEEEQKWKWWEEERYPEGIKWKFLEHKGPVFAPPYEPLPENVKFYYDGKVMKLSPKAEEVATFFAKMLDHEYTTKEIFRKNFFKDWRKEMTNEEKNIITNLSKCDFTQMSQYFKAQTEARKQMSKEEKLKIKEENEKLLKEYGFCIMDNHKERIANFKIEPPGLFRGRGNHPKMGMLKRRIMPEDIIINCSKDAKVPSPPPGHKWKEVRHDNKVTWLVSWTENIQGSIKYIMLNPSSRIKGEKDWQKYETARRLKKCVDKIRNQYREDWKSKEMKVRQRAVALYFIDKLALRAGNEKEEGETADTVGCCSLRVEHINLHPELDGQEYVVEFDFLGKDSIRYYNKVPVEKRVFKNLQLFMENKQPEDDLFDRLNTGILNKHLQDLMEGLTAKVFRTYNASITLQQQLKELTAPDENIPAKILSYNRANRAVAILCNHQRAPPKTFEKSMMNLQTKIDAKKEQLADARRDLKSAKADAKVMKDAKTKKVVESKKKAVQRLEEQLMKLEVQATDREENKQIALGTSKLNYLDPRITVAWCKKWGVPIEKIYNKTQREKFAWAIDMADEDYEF
Outline: (§2)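 Recombinant human topo I (0.4 units) with 100 ng supercoiled pBR322, 30 min at 37 °C in 10 mM Tris–HCl pH 7.9, 150 mM NaCl, 0.1% BSA, 1 mM spermidine, 5% glycerol. Compounds from 20 mM DMSO stock. Products run on 1% agarose in TAE, 15 V for 7 h, ethidium-stained, bands quantified under UV.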

MCF7 = experiment: Cytotoxicity against human MCF7 cells after 4 days by ELISA reader assay; assay type: functional, cell-based; details: MCF7, 96 h; outline: as §1
[2] = biological target: DNA topoisomerase 2-alpha (Homo sapiens) (UniProt P11388); experiment: Inhibition of human DNA topoisomerase 2alpha-mediated relaxation of supercoiled pBR322 DNA at 20 uM after 30 mins by agarose gel electrophoresis
DNA topoisomerase 2-alpha (Homo sapiens), sequence (P11388 whole entry): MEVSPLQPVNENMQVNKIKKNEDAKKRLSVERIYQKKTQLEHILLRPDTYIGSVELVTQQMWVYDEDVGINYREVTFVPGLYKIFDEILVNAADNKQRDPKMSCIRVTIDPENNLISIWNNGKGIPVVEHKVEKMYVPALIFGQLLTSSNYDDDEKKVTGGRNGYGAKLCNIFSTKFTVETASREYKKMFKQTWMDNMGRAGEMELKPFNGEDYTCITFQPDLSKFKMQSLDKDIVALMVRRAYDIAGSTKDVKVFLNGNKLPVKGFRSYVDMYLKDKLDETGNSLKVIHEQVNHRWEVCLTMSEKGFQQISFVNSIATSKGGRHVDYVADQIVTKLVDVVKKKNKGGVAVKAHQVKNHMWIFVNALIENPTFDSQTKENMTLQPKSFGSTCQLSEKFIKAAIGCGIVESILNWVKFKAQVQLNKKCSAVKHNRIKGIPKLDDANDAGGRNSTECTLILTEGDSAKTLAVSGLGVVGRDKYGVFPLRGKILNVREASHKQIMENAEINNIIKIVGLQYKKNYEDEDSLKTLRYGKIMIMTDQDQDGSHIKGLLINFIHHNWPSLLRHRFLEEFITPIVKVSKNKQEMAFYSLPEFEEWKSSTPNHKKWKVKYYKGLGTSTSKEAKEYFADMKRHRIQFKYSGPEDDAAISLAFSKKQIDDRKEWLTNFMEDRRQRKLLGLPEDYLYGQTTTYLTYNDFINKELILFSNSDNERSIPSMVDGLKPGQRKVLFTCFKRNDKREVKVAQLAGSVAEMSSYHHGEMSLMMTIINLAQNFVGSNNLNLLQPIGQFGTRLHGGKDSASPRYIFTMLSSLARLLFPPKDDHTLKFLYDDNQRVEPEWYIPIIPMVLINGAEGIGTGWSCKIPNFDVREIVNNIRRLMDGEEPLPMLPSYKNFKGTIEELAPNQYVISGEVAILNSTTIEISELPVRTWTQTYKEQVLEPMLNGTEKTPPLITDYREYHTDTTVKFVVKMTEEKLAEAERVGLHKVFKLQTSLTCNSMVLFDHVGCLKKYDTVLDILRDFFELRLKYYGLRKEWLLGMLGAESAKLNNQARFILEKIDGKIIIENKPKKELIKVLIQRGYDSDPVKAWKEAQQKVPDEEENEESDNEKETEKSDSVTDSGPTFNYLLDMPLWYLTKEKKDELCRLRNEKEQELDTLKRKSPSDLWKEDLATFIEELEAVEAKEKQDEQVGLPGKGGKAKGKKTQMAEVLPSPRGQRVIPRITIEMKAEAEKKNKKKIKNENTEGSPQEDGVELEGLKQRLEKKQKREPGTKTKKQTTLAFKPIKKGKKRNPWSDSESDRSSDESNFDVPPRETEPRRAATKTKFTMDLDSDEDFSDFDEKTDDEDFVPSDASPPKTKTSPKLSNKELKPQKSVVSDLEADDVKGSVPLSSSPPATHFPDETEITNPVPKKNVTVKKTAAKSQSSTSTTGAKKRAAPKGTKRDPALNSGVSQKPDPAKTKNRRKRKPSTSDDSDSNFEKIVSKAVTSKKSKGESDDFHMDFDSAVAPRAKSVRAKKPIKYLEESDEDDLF
Outline: (§3)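 Human topo IIα (1 unit) with 200 ng supercoiled pBR322, 30 min at 30 °C in 10 mM Tris–HCl pH 7.9, 50 mM NaCl, 50 mM KCl, 5 mM MgCl2, 1 mM EDTA, 1 mM ATP plus BSA. Products run on 1% agarose in TAE at 25 V for 4 h, ethidium-stained, supercoiled DNA quantified under UV.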

HeLa = experiment: Cytotoxicity against human HeLa cells after 4 days by ELISA reader assay; assay type: functional, cell-based; details: 96 h; outline: as §1
HCT-15 = experiment: Cytotoxicity against human HCT15 cells after 4 days by ELISA reader assay; assay type: functional, cell-based; details: HCT-15, 96 h; outline: as §1
[3] = biological target: DNA topoisomerase 2-alpha (Homo sapiens) (UniProt P11388); experiment: Inhibition of human DNA topoisomerase 2alpha-mediated relaxation of supercoiled pBR322 DNA at 100 uM after 30 mins by agarose gel electrophoresis; outline: as §3
[4] = biological target: T1, DNA topoisomerase 1 (Homo sapiens); experiment: Inhibition of human recombinant DNA topoisomerase 1-mediated relaxation of supercoiled pBR322 DNA at 20 uM after 30 mins by agarose gel electrophoresis; outline: as §2

inhibition [1]: 14.2% | inhibition [2]: 41.1% | inhibition [3]: 58.6% | inhibition [4]: inactive
SMILES: Cc1ccc(-c2cc(-c3ccc(Cl)o3)cc(-c3ccc(Cl)s3)n2)cc1
IC50 (K562): 21.4 µM | IC50 (DU-145): > 50 µM | IC50 (MCF7): 3.04 µM | IC50 (HeLa): > 50 µM | IC50 (HCT-15): > 50 µM
